Measured values from different studies.
Protocols differ between the studies behind these lines.
Target: Dual specificity protein kinase CLK4 (CLK4, Homo sapiens, UniProt Q9HAZ1)

Compound | test | setting | quantity | result
Cc1ccc(NC(=O)c2ccc(CN3CCN(C)CC3)cc2)cc1Nc1nc(-c2cccnc2)cs1 | cell-free assay | 0.5 µM | remaining signal | 93.3%
FC(F)(F)c1ccc2c(c1)nc(-c1cccnc1)n2C1CC1 | cell-free assay, competition with immobilised ligand | 1 µM | remaining binding | 100%
Cn1cnc(Br)c1C1=CN(c2ncnc3[nH]cnc23)CCS1 | enzyme activity, inhibitor, radiometric | 50 nM | inhibition | 24%
CC(C)(C)c1nc(-c2cccc(NS(=O)(=O)c3c(F)cccc3F)c2F)c(-c2ccnc(N)n2)s1 | enzyme activity, inhibitor, radiometric | 1 µM | remaining activity | 74%
N#CCCc1ccc2c(c1)-c1[nH]c3ccc([N+](=O)[O-])cc3c1CC(=O)N2 | cell-free assay | 0.5 µM | remaining signal | 77.1%
Cc1ccc(C(=O)Nc2ccc(CN3CCN(C)CC3)c(C(F)(F)F)c2)cc1C#Cc1cnc2cccnn12 | enzyme activity, inhibitor | 23.5 nM | remaining activity | 54%
Cn1cncc1C1=CN(c2ncnc3[nH]cnc23)CCS1 | enzyme activity, inhibitor, radiometric | 50 nM | inhibition | 27.1%
CCCCN(CCCC)C(=O)CN1C[C@@H](c2cc(OC)c3c(c2)OCO3)[C@H](C(=O)O)[C@H]1CC(C)(C)CCC | cell-free assay, competition with immobilised ligand | 1 µM | remaining binding | 72.4%
O=C(CSc1nc2nccnc2c(=O)n1CCc1ccccc1)Nc1nccs1 | enzyme activity, inhibitor | 10 µM | inhibition | 5%
COc1cc(-c2cc(-c3ccc(N4CCNCC4)cc3)cnc2C)cc(OC)c1OC | enzyme activity, inhibitor | 0.1 µM | inhibition | 1%
Oc1cccc(-c2nc(N3CCOCC3)c3oc4ncccc4c3n2)c1 | cell-free assay | 0.5 µM | remaining signal | 81.5%
COc1cccc(CNC(=O)c2nc3scc(COCc4ccc(C(=O)O)cc4)c3c(=O)[nH]2)c1 | cell-free assay, competition with immobilised ligand | 1 µM | remaining binding | 94.4%
Cc1cc(NC(=O)c2cccc3cc(-c4cccc5[nH]nc(N)c45)ccc23)ccc1F | enzyme activity, inhibitor | 0.1 µM | activity vs control | 90%
O=C(Nc1cnn(-c2csc(C(=O)NC3COC3)c2)c1)Nc1c(F)cccc1Cl | enzyme activity, inhibitor | 5 µM | remaining activity | 93.2%
C[C@@H]1CN(c2cc(-c3nn(C)c4ccc(OC5(C)CC5)cc34)ncn2)C[C@H](C)O1 | cell-free assay, competition with immobilised ligand | 1 µM | remaining binding | 100%
CC(C)(O)[C@H]1CC[C@H](Nc2ccc3ncc(-c4cccc(C(F)(F)F)c4)n3n2)CC1 | enzyme activity, inhibitor | 1 µM | remaining activity | 21.3%
O=C1NC(=O)c2cc(Nc3ccc(F)cc3)c(Nc3ccc(F)cc3)cc21 | cell-free assay | 0.5 µM | remaining signal | 88.6%
CCCOc1ccc([C@@H]2[C@@H](C(=O)O)[C@H](c3ccc4c(c3)OCO4)CN2CC(=O)Nc2c(CC)cccc2CC)cc1 | cell-free assay, competition with immobilised ligand | 1 µM | remaining binding | 89%
Oc1ccc(-c2nc(-c3ccncc3)c(-c3ccc(F)cc3)[nH]2)cc1 | cell-free assay | 0.5 µM | remaining signal | 106%
CCOCCn1cc(C(=O)Nc2ccc(-n3nc(-c4cccnc4)cc3C(F)(F)F)cn2)ccc1=O | cell-free assay, competition with immobilised ligand | 1 µM | remaining binding | 100%
